# SENP8 block-1: SENP8 protease inhibitors, primary screen, biochemical, luminescence; AID 2540, 2010; 1.2% of 330,000 active; inhibition, % at 10 µM; purified SENP8, Z-RLRGG-aminoluciferin cleavage; in the data active = inhibition above about 50%
# Target sequence (Q96LD8 whole entry, looked up): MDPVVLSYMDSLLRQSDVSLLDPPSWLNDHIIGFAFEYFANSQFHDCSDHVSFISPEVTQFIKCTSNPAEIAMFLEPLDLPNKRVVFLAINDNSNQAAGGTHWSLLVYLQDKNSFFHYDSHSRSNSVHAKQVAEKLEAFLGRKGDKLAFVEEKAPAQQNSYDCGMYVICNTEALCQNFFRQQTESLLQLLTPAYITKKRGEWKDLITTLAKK
# SENP8 block-2: human SENP8 protease inhibitors, primary screen, biochemical, fluorescence, Nedd8 protein substrate, uHTS; 0.64% of 360,000 active; AID 602440, 2012; inhibition, % at 20 µM; Sentrin-specific protease 8 (Homo sapiens), Q96LD8; recombinant SENP8; in the data active = inhibition mostly above about 40%, no sharp cut-off; inactive = mostly below about 27%
# SENP7 block: SENP7 protease inhibitors, primary screen, biochemical, luminescence, uHTS | Sentrin-specific protease 7 (Homo sapiens), Q9BQF6 | recombinant SENP7, Z-RLRGG-aminoluciferin luminescence, 40 min | inhibition, % at 5 µM | 1.5% of 330,000 active;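 active = inhibition above about 50% at the single test dose, limit read from the data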;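 also: plate controls were DMSO with enzyme for no effect and no enzyme buffer wells for full effect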
# Apaf1 inhib: inhibitors of human Apaf-1 apoptosome, primary screen, biochemical, DEVD-Rh110 fluorescence, uHTS | Apoptotic protease-activating factor 1 (Homo sapiens), O14727 | reconstituted apoptosome caspase-3 activity | inhibition, % at 20 µM | 0.71% of 330,000 active | AID 489030, 2010; active = inhibition of at least 40% at 20 µM;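 also: plate controls were DMSO wells for no effect and DEVD-CHO caspase inhibitor wells for full effect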
#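 Assay system – apoptosome proteins · Medium – Hepes buffer, pH 7.5 · Also added – cytochrome c with DEVD-Rh110 · Timing – 30 min compound preincubation, 50 min activation, room temperature · Detection – Rh110 fluorescence, excitation 480 nm, emission 540 nm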
# SENP6 inh: SENP6 protease inhibitors, primary screen, biochemical, luminescence, uHTS; Sentrin-specific protease 6 (Homo sapiens), Q9GZR1; inhibition, % at 10 µM; AID 2599, 2010; Recombinant SENP6 catalytic domain, aminoluciferin luminescence; 1.8% of 330,000 active;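 active = inhibition above about 50% at the single tested dose, limit read from the data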;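 also: plate controls were DMSO wells with enzyme for no effect and DMSO wells lacking enzyme for full effect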
# UBC13 polyUb: UBC13 polyubiquitin chain formation inhibitors, primary screen, biochemical, TR-FRET, uHTS; inhibition, % at 20 µM; 0.47% of 330,000 active; in the data active = inhibition above about 45%, passing the limit was not always enough
# Target sequence (P61088 whole entry, looked up): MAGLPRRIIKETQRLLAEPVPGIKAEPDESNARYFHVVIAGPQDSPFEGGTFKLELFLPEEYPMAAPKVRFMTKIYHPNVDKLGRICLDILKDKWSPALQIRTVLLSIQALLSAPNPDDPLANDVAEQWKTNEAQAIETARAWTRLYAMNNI
# Numbers without * were called inactive; · = no result given. Hits are enriched below; roughly 3% of the tested compounds scored in any of these assays.
SMILES,SENP8 block-1,SENP8 block-2,SENP7 block,Apaf1 inhib,SENP6 inh,UBC13 polyUb
O=C(O)Cn1nncc1-c1ccc(C(F)(F)F)cc1,·,21,·,·,·,·
O=C(Nc1cccc([N+](=O)[O-])c1)c1cnccn1,-11,1,-1,-5,9,8
COc1ccc(C(=O)OCC(=O)N2CCN(S(=O)(=O)c3ccc(C)cc3)CC2)cc1[N+](=O)[O-],·,12,·,·,·,·
CC(C)(C)C(=O)NC1=NN(c2c(Cl)cc(Cl)cc2Cl)C(=O)C1,-10,6,-3,68*,-32,-16
CN(C)c1ccc(/C=C/c2nc3ccccc3s2)cc1,97*,-241,99*,5,99*,3
Cc1cc(O)c(C(C)C)cc1N=Cc1ccc(N(C)C)cc1,·,38,·,·,·,·
CN(C)CCNc1ccc(CO)c2sc3ccc(O)cc3c(=O)c12,·,45*,·,·,·,·
O=C1/C(=C/c2ccc(O)c([N+](=O)[O-])c2)SC(=S)N1Cc1ccccc1,92*,41*,30,-1,95*,-201
Cc1c(CCC(=O)NCCCn2ccnc2)c(=O)oc2c(C)c3oc4c(c3cc12)CCCC4,-6,-220,4,25,0,53*
Cc1nonc1C(=O)N/N=C/c1cccc(O)c1,87*,14,92*,-26,84*,-8
CC(C)Nc1ncnc2c1ncn2[C@H]1CN(C2CCCC2)C[C@@H](CO)O1,·,14,·,·,·,·
CC12CCC(C/C1=N\N=C1\NC(=O)/C(=C\c3ccc(Cl)cc3)S1)C2(C)C (stereo not given),-19,40*,-3,26,-6,-38
CC12CCC=CC1=C(C=O)C1C2CCC2(C)C(O)CCC12 (stereo not given),·,5,·,·,·,·
c1ccc(-c2csc(Nc3ncccn3)n2)cc1,13,16,75*,5,37,-12
COCCn1c(SCC(=O)Nc2cccc(OC)c2)nnc1-c1ccc(Cl)cc1,3,6,2,-9,7,12
O=C(c1ccc(Cl)cc1)c1nnc(-c2ccncc2)o1,4,32,12,-2,24,-1
CNC[C@@H]1Oc2ccc(NC(=O)Nc3cccc4ccccc34)cc2C(=O)N([C@@H](C)CO)C[C@@H]1C,-16,·,-1,57*,-18,48*
Oc1ccccc1C=NCCN=Cc1ccccc1O,-1,17,5,-6,8,11
O=C(NCCCO)C(=O)NCC1OCCCN1S(=O)(=O)c1cccs1 (stereo not given),0,4,-1,-3,-18,-1
Cc1ccccc1-c1cn(-c2ccccc2)c(=S)[nH]1,8,-21,6,10,-28,0
Cc1nc2c(nc1C)C(=O)c1ccccc1C2=O,·,65*,·,·,·,·
Oc1ccc2ccccc2c1C=NCc1ccccc1,14,6,14,13,60*,-12
CCCNC(=O)C1(C)CCCN(C(=O)CN2C(=O)c3ccccc3C2=O)C1 (stereo not given),·,13,·,·,·,·
O=C(N/N=C/c1ccc(OC(=O)c2cccc(F)c2)cc1)c1cccnc1,24,-2,13,1,36,-2
O=S1(=O)CC(N2CCCCC2)CN1C1CCCCC1 (stereo not given),·,21,·,·,·,·
SMILES,SENP8 block-1,SENP8 block-2,SENP7 block,Apaf1 inhib,SENP6 inh,UBC13 polyUb
c1ccc(-c2nccc3ccccc23)cc1,-9,7,-3,7,-23,-10
CN1C(=O)/C(=C2\SC(N)=NC2=O)c2ccccc21,8,43*,-6,-4,-9,-103
c1cncc(C2SCCCS2)c1,·,8,·,·,·,·
O=C(COC(=O)c1cc(S(=O)(=O)N2CCOCC2)ccc1Cl)NCc1ccc2c(c1)OCO2,4,1,5,-12,2,-2
c1ccc(NCc2nc3ccccc3n2CCOc2ccccc2)cc1,48,11,33,16,66*,1
Cc1cccc(NCCC(=O)c2ccc(Br)cc2)c1,-9,4,-7,14,-32,-2
O=C(COC(=O)c1ccc(Br)cc1)NCC1CCCO1 (stereo not given),-11,12,6,-6,-7,10
CCN(CC)c1ccc(NC2=C(Cl)C(=O)c3ccccc3C2=O)cc1,·,50*,·,·,·,·
COc1ccc(CCNCc2cc(C)n(-c3ccc(OC)cc3)c2C)cc1,-10,46*,-9,8,-8,19
O=c1c(=NNc2ccccc2Cl)c(=O)c2ccccc12,·,40*,·,·,·,·
N#CC(c1ccccc1)C(CC(=O)c1ccccc1)c1ccccc1 (stereo not given),·,19,·,·,·,·
O=C1CC(Sc2ncccc2C(=O)O)C(=O)N1 (stereo not given),7,10,-2,-11,15,8
CCOC(=O)Cc1csc(N/C(=N/S(=O)(=O)c2ccc(Cl)cc2)c2ccccc2)n1,0,-10,0,63*,-2,-5
Cc1cc(=O)n2[nH]c(C)c(-c3ccccc3)c2n1,-6,-243,-7,-3,-4,15
Cc1cccn2c(=O)c3cc(C(=O)NC4CCCCC4)c(=N)n(Cc4ccccc4)c3nc12,1,-366,-2,57*,19,20
N#C/C(N=Nc1ccccc1O)=N\Nc1ccccc1O,74*,58*,-13,6,85*,-257
Cc1cn([C@H]2C[C@H](O)[C@@H](/C=C/C(=O)NCCN3CCCCC3)O2)c(=O)[nH]c1=O,·,18,·,·,·,·
Clc1ccc(Cl)c(-c2nc(-c3ccncc3)no2)c1,1,16,-1,-4,2,-3
C=CCCC(=O)N1C[C@H]2CON(C)[C@H]2C[C@H]1c1ccc(-n2ccnc2)cc1,·,15,·,·,·,·
Cc1[nH]n(-c2ccccc2)c(=O)c1C(C[N+](=O)[O-])c1ccc(Cl)cc1 (stereo not given),-3,45*,22,88*,23,-27
COc1ccc(CN2C[C@@H](CO)O[C@@H](n3cnc4c(NCCO)ncnc43)C2)cc1,·,-6,·,·,·,·
O=[N+]([O-])c1cccc(-c2noc(-c3cccs3)n2)c1,34,17,75*,-10,56*,1
O=S(=O)(c1ccc(NC(=S)NC23CC4CC(CC(C4)C2)C3)cc1)N1CCCCC1,·,17,·,·,·,·
O=C1C=C(O)c2c(O)cc(O)c(O)c2C1=O,5,47*,4,-3,4,22
CC1=C(C(=O)N(C(C)C)C(C)C)CC(CC(=O)NCCCCc2ccccc2)C(=O)N1CCCN1CCCC1=O (stereo not given),·,7,·,·,·,·
COc1ccc(N=Nc2cc(OC)c(N)cc2OC)cc1,·,42*,·,·,·,·
